Data on four compounds can be found in ChEMBL document CHEMBL4680304, “Synthesis and evaluation of new phenyl acrylamide derivatives as potent non-nucleoside anti-HBV agents” (Bioorg Med Chem, 2021).

Molecules are shown by their SMILES.

Broadly, the IC50 is the point on the concentration scale where inhibition reaches its midpoint. A word on the CC50: it is the concentration giving 50% cytotoxicity.

In data set [1] the test system is Hepatitis B virus. Description: Antiviral activity against HBV infected in human HepG2 2.2.15 cells assessed as decrease in extracellular viral DNA level measured after incubation of 6 days by RT-PCR analysis. In kind it is functional, organism-based. Particulars: HepG2 2.2.15, 144 h. The essentials: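 Cells were HepG2 2.2.15 (stable HBV genome), seeded at 2×10^5/well and recovered for 24 h. Dose-dependent exposure to compound lasted 6 days, with medium replaced every 2 days. HBV DNA was measured by real-time PCR. IC50 is the concentration giving 50% inhibition of HBV DNA replication, reported as mean ± SD of triplicate experiments.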

In data set [2] the test system is Hepatitis B virus. Description: Antiviral activity against HBV infected in human HepG2 2.2.15 cells assessed as decrease in extracellular viral DNA level at 0.8 uM measured after incubation of 6 days by RT-PCR analysis. The data set is classed as functional. Particulars: HepG2 2.2.15, 144 h, time 6 day. In short, it runs like this:
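HepG2 2.2.15 cells, which stably carry the HBV genome, were grown in DMEM with 10% FBS, penicillin/streptomycin and 0.38 mg/mL G418. They were seeded at 2×10^5/well and allowed to recover for 24 h. Cells were then exposed to 0.8 µM compound for 6 days, with medium changed every 2 days. HBV DNA was quantified by real-time PCR and expressed as % inhibition versus control.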

The nature of data set [3]: Selectivity index, ratio of CC50 for human HepG2 2.2.15 to IC50 of antiviral activity against HBV infected in human HepG2 2.2.15 cells assessed as decrease in extracellular viral DNA level measured after incubation of 6 days by RT-PCR analysis. In kind it is toxicity, cell-based. Particulars: time 6 day, read-out: Selectivity Index. In short, it runs like this:
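SI was calculated as the CC50 in HepG2 2.2.15 cells (72 h MTT) divided by the IC50 for HBV DNA inhibition. That IC50 came from HepG2 2.2.15 cells treated for 6 days with medium changed every 2 days, with HBV DNA quantified by real-time PCR.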

Data set [4] concerns Hepatitis B virus. Description: Antiviral activity against wild type HBV infected in human […] cells assessed as inhibition of viral DNA replication at 100 uM measured after incubation of 72 hrs by RT-PCR analysis relative to control. The data set is classed as functional, HepG2 2.2.15. In short, it runs like this: (§1)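 Parental HepG2 cells were plated at 2×10^5/well. After 24 h they were transiently transfected for 24 h with a full-length wild-type HBV genome plasmid, then washed with PBS. Cells were then treated for 72 h in fresh medium: entecavir 10 µM, lamivudine 100 µM. Intracellular HBV DNA replicative intermediates were quantified by real-time PCR.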

Data set [5] concerns Hepatitis B virus. In words: Antiviral activity against HBV infected in human HepG2 2.2.15 cells assessed as inhibition of pregenomic RNA expression at 1 uM measured after incubation of 6 by RT-PCR analysis relative to control. In kind it is functional. Particulars: HepG2 2.2.15, 144 h, read-out: INH, time 6 day. In short, it runs like this: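 HepG2 2.2.15 cells were seeded at 6×10^5/well in 6-well plates. They were incubated with 1 µM compound for 6 days. Total cellular RNA was then extracted and pgRNA copies/mL were measured by real-time PCR, giving % inhibition relative to untreated control.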

Data set [6] deals with Hepatitis B virus. In words: Antiviral activity against lamivudine/entecavir-resistant HBV rtL180M/rtM204V/rtT184L mutant infected in human HepG2 2.2.15 cells assessed as inhibition of viral DNA replication at 100 uM measured after incubation of 72 hrs by RT-PCR analysis relative to control. The data set is classed as functional. In short, it runs like this: (§2)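 HepG2 cells (2 × 10^5/well) plated 24 h, then transiently transfected for 24 h with plasmid carrying full-genome HBV with rtL180M + rtM204V + rtT184L (wild-type genome in parallel). Washed with PBS, then given fresh medium with compound for 72 h. Intracellular HBV DNA replicative intermediates extracted and quantified by real-time PCR against the wild-type group.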

Data set [7] concerns Hepatitis B virus. Description: Antiviral activity against lamivudine/entecavir-resistant HBV rtL180M/rtM204V/rtT184L mutant infected in human HepG2 2.2.15 cells assessed as inhibition of viral DNA replication measured after incubation of 72 hrs by RT-PCR analysis. In kind it is functional, organism-based. Particulars: for IC50: HepG2 2.2.15, 72 h. In short, it runs like this: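 HepG2 cells transiently transfected for 24 h with full-genome HBV plasmid carrying rtL180M + rtM204V + rtT184L, washed, then treated over a dose range for 72 h. HBV DNA replicative intermediates quantified by real-time PCR. IC50 is the concentration giving 50% inhibition of HBV DNA replication, as mean ± SD of triplicate experiments.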

Data set [8] is described as follows: Cytotoxicity against human HepG2 2.2.15 cell line assessed as cell viability measured after 72 hrs by MTT assay. In kind it is cell-based. Particulars: HepG2 2.2.15 cells. In short, it runs like this: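 HepG2 2.2.15 cells were precultured for 24 h, then incubated with compound for 72 h. Viability was read as MTT absorbance at 490 nm relative to untreated cells on the same plate. CC50 is the concentration causing 50% cell death.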
Background: Formazan colour is commonly taken as a measure of viable cells.

For data set [9], the system named is Hepatitis B virus. Description: Antiviral activity against lamivudine/entecavir-resistant HBV rtL180M/rtM204V/rtT184L mutant infected in human HepG2 2.2.15 cells assessed as inhibition of viral DNA replication at 0.8 uM measured after incubation of 72 hrs by RT-PCR analysis relative to control. In kind it is functional. The essentials:
as §2

The nature of data set [10]: Selectivity index, ratio of CC50 for human HepG2 2.2.15 to IC50 of Antiviral activity against lamivudine/entecavir-resistant HBV rtL180M/rtM204V/rtT184L mutant infected in human HepG2 2.2.15 cells assessed as inhibition of viral DNA replication measured after incubation of 72 hrs by RT-PCR analysis relative to control. The data set is classed as toxicity, cell-based. Particulars: read-out: Selectivity Index. In short, it runs like this:
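SI is CC50 divided by IC50. CC50 comes from MTT on HepG2 2.2.15 cells, 72 h exposure, absorbance at 490 nm relative to untreated cells. IC50 comes from HepG2 cells transiently transfected with rtL180M + rtM204V + rtT184L HBV plasmid and treated 72 h, with DNA replicative intermediates measured by real-time PCR, triplicate experiments.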

Data set [11] has as its system Hepatitis B virus. In words: Antiviral activity against wild type HBV infected in human […] cells assessed as inhibition of viral DNA replication at 10 uM measured after incubation of 72 hrs by RT-PCR analysis relative to control. The data set is classed as functional, HepG2 2.2.15. In short, it runs like this:
as §1

The subject of data set [12] is Hepatitis B virus. Description: Antiviral activity against lamivudine/entecavir-resistant HBV rtL180M/rtM204V/rtT184L mutant infected in human HepG2 2.2.15 cells assessed as inhibition of viral DNA replication at 10 uM measured after incubation of 72 hrs by RT-PCR analysis relative to control. In kind it is functional. The essentials:
as §2

As to `Nc1ccn([C@@H]2CS[C@H](CO)O2)c(=O)n1` [LAMIVUDINE], the concentration for half-maximal inhibition (IC50) in the data set on Hepatitis B virus [1] is 31 nM; in the data set on Hepatitis B virus [7] it was more than 100000 nM. Besides, the inhibition at 0.8 µM in the data set with Hepatitis B virus [2] was 86.2%. Moreover, in [3], the selectivity ratio at 144 h is more than 1000. In addition, the inhibition at 100 µM with Hepatitis B virus [4] is 90%; with Hepatitis B virus [6], 18.6%. For the same compound, in the data set with Hepatitis B virus [5], the inhibition at 1 µM amounted to 0.26%. For the same compound, in data set [8], the CC50 at 72 h is more than 100000 nM.
Regarding `O=C(N[C@H](CO)Cc1ccccc1)/C(NC(=O)c1ccc(F)cc1)=C(/Br)c1ccccc1`, the figures for the IC50 in the data set with Hepatitis B virus [1] and in the data set on Hepatitis B virus [7] were 380 nM and 430 nM, respectively. Besides, the inhibition at 0.8 µM in the data set on Hepatitis B virus [2] is 74.9%; in the data set on Hepatitis B virus [9] it was 72.9%. For the same compound, in data set [3], the selectivity ratio at 144 h is more than 263. Moreover, the inhibition result in the data set with Hepatitis B virus [7] was “Dose-dependent effect”. Also, the selectivity ratio at 72 h in [10] was more than 232. Also, the CC50 at 72 h in [8] was more than 100000 nM.
As for `O=C(N[C@H](CO)Cc1ccccc1)/C(NC(=O)c1ccc(Cl)cc1Cl)=C(/Br)c1ccccc1`, the concentration for half-maximal inhibition (IC50) with Hepatitis B virus [1] stood at 190 nM; in the data set on Hepatitis B virus [7] it was 180 nM. Further, the results for the inhibition at 0.8 µM in the data set with Hepatitis B virus [2] and in the data set on Hepatitis B virus [9] were 88% and 87%, respectively. Besides, in data set [3], the selectivity ratio at 144 h was more than 526. In the data set with Hepatitis B virus [5], the inhibition at 1 µM stood at 63.1%. For the same compound, the inhibition result in the data set on Hepatitis B virus [7] was “Dose-dependent effect”. Further, the selectivity ratio at 72 h in [10] is more than 556. Moreover, in data set [8], the CC50 at 72 h is more than 100000 nM.
On to `C=C1[C@H](CO)[C@@H](O)C[C@@H]1n1cnc2c(=O)[nH]c(N)nc21` [ENTECAVIR], for which the results for the inhibition at 10 µM with Hepatitis B virus [11] and in the data set on Hepatitis B virus [12] were 96.8% and 20.7%, respectively.
